Tests used:
[1] = tested on: A549; test: Percent growth inhibition against human lung A-549 cell lines at the concentration of 10E-5; type: functional
[2] = tested on: HOP-62; test: Percent growth inhibition against human lung HOP-62 cell lines at the concentration of 10E-5; type: functional
[3] = tested on: HT-29; test: Percent growth inhibition against human colon HT-29 cell lines at the concentration of 10E-5; type: functional
[4] = tested on: SiHa; test: Percent growth inhibition against human cervix SiHa cell lines at the concentration of 10E-6; type: functional
[5] = tested on: Calf thymus DNA; test: Thermal denaturation of calf thymus DNA at 18 hr at 37 degree C; type: nucleic-acid assay; conditions: Bos taurus
Outline: (§1)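 Calf thymus DNA at 100 μM with ligand at 20 μM (1:5 [PBD]/[DNA] molar ratio), in 10 mM sodium phosphate plus 1 mM EDTA, pH 7.00 ± 0.01. Samples were incubated at 37 °C for 0 h or 18 h before thermal melting. The value is the induced ΔTm against DNA alone, whose Tm is the mean of 10 separate determinations.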

[6] = tested on: HCT-15; test: Percent growth inhibition against human colon HCT-15 cell lines at the concentration of 10E-6; type: functional
[7] = tested on: SiHa; test: Percent growth inhibition against human cervix SiHa cell lines at the concentration of 10E-5; type: functional
[8] = tested on: A549; test: Percent growth inhibition against human lung A-549 cell lines at the concentration of 10E-4; type: functional
[9] = tested on: HT-29; test: Percent growth inhibition against human colon HT-29 cell lines at the concentration of 10E-4; type: functional
[10] = tested on: HT-29; test: Percent growth Inhibition against human colon HT-29 cell lines at the concentration of 10E-6; type: functional
[11] = tested on: Calf thymus DNA; test: Thermal denaturation of calf thymus DNA at 0 h at 37 degree C; type: nucleic-acid assay; conditions: Bos taurus; outline: as §1
[12] = tested on: HOP-62; test: Percent growth inhibition against human lung HOP-62 cell lines at the concentration of 10E-6; type: functional
[13] = tested on: A549; test: Percent growth inhibition against human lung A-549 cell lines at the concentration of 10E-6; type: functional
[14] = tested on: SiHa; test: Percent growth inhibition against human cervix SiHa cell lines at the concentration of 10E-4; type: functional
[15] = tested on: HCT-15; test: Percent growth inhibition against human colon HCT-15 cell lines at the concentration of 10E-5; type: functional
[16] = tested on: Calf thymus DNA; test: Thermal denaturation of calf thymus DNA at 37 degree C; type: nucleic-acid assay; conditions: Bos taurus; outline: as §1
[17] = tested on: L1210; test: In vitro cytotoxicity against mouse leukemia L1210 cell lines; type: functional, cell-based

ΔTm [5] [°C]	ΔTm [11] [°C]	Compound	Inhibition [1] [%]	Inhibition [2] [%]	Inhibition [3] [%]	Inhibition [4] [%]	Inhibition [6] [%]	Inhibition [7] [%]	Inhibition [8] [%]	Inhibition [9] [%]	Inhibition [10] [%]	Inhibition [12] [%]	Inhibition [13] [%]	Inhibition [14] [%]	Inhibition [15] [%]	ΔTm [16] [°C]	IC50 [17] [nM]
5.2	5.1	COc1cc2c(cc1OCCCCC(=O)Nc1cccc3c1C(=O)c1ccccc1C3=O)N=C[C@@H]1CCCN1C2=O	10	97	87	40	61	49	93	93	73	73	56	73	82		
9.1	8.9	COc1cc2c(cc1OCCCC(=O)Nc1cccc3c1C(=O)c1ccccc1C3=O)N=C[C@@H]1CCCN1C2=O	27	90	86	41	59	52	93	93	68	74	47	57	66		
		O=C1c2c(O)ccc(O)c2C(=O)c2c(NCCNCCO)ccc(NCCNCCO)c21 [MITOXANTRONE]														15.9	100

Compound	ΔTm [5] [°C]	ΔTm [11] [°C]	Inhibition [1] [%]	Inhibition [2] [%]	Inhibition [3] [%]	Inhibition [4] [%]	Inhibition [6] [%]	Inhibition [7] [%]	Inhibition [8] [%]	Inhibition [9] [%]	Inhibition [10] [%]	Inhibition [12] [%]	Inhibition [13] [%]	Inhibition [14] [%]	Inhibition [15] [%]	ΔTm [16] [°C]	IC50 [17] [nM]
COc1cc2c(cc1O)N=C[C@@H]1CCCN1C2=O		0.3															
